Laboratory results taken from ChEMBL document CHEMBL4011598, “Sulfonamides as Selective NaV1.7 Inhibitors: Optimizing Potency and Pharmacokinetics While Mitigating Metabolic Liabilities” (J Med Chem, 2017).
Converted amounts (≈) assume the structure as drawn.

Legend:
PXR (NR1I2) = target: T1, PXR (NR1I2) (Homo sapiens, UniProt O75469); experiment: Activation of human PXR at 10 uM in presence of rifampicin; type: ADME; details: read-out: Activity
T1 sequence (O75469 whole entry): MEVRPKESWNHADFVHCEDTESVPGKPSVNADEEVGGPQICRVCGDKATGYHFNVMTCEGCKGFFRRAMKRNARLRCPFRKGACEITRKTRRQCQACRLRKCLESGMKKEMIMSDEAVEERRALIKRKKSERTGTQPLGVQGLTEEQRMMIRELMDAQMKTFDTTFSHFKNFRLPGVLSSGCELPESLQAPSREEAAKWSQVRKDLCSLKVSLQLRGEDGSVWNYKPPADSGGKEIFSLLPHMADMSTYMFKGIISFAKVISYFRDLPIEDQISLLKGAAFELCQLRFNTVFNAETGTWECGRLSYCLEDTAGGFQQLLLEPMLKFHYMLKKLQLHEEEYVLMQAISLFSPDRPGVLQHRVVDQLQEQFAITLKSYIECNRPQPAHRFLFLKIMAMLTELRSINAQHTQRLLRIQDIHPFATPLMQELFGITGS

[1] = Intrinsic clearance in human liver microsomes at 1 uM after 1 to 40 mins in presence of NADPH by LC-MS/MS analysis; type: ADME, microsome; details: read-out: CLH
[2] = Intrinsic clearance in rat liver microsomes at 1 uM after 1 to 40 mins in presence of NADPH by LC-MS/MS analysis; type: ADME, microsome; details: read-out: CLH
[3] = target: Sodium channel protein type 9 subunit alpha (Homo sapiens, UniProt Q15858); experiment: Inhibition of human Nav1.7 expressed in HEK293 cells incubated for 3 to 5 mins at -125 mV holding potential by electrophysiology assay; type: cell-based
Sodium channel protein type 9 subunit alpha, sequence (Q15858 whole entry): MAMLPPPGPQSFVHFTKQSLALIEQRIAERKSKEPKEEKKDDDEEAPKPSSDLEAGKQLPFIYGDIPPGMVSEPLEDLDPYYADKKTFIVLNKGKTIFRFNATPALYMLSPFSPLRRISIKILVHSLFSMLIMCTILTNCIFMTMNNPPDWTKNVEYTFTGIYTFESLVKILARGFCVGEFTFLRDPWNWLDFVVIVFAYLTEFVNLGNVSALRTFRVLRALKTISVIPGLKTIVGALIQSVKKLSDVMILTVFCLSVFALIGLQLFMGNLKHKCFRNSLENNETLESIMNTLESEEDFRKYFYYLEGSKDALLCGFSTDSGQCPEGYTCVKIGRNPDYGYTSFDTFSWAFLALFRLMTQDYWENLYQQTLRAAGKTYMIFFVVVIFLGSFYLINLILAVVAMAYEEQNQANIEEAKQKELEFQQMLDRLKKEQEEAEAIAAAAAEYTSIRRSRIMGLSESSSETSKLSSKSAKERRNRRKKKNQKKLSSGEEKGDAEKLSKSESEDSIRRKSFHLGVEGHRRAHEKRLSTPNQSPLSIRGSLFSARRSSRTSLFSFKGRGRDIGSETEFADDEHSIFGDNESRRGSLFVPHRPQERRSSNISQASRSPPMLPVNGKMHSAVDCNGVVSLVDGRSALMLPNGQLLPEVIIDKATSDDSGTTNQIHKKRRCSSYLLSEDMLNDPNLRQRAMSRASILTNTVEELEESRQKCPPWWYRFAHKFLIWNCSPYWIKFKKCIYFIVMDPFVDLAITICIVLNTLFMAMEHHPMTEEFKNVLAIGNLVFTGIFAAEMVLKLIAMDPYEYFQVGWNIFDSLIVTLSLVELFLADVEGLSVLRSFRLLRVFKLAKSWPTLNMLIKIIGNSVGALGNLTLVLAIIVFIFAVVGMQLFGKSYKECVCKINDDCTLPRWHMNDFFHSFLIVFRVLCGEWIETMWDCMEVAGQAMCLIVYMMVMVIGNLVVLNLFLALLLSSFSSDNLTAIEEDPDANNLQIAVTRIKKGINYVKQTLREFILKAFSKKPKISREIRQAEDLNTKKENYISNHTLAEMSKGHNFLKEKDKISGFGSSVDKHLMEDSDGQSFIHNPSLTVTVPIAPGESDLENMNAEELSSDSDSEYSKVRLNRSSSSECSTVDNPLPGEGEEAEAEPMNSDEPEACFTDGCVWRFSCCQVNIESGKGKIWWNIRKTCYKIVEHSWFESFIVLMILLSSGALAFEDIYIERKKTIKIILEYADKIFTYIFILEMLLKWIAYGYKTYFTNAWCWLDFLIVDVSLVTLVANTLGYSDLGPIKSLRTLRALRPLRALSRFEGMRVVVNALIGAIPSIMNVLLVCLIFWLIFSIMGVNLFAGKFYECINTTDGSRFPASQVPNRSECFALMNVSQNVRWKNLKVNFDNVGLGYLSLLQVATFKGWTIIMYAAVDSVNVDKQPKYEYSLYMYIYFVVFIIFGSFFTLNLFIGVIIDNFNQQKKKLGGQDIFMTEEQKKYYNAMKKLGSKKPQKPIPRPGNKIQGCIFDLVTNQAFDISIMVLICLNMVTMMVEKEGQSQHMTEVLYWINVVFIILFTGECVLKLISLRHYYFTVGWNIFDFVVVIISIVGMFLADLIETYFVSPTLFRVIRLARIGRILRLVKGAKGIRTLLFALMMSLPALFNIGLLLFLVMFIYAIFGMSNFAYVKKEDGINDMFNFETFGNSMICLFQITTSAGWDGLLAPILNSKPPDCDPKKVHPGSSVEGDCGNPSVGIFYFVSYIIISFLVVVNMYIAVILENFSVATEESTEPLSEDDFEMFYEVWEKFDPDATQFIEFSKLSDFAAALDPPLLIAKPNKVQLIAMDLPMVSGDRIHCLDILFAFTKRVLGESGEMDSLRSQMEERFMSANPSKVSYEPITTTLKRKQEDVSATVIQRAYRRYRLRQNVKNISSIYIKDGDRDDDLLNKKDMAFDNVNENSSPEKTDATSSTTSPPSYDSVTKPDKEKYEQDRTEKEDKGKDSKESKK

[4] = target: Sodium channel protein type 5 subunit alpha (Homo sapiens, UniProt Q14524); experiment: Inhibition of human Nav1.5 expressed in HEK293 cells assessed as reduction in peak inward current by ionworks quattro electrophysiology assay; type: cell-based
Sodium channel protein type 5 subunit alpha, sequence (Q14524 whole entry): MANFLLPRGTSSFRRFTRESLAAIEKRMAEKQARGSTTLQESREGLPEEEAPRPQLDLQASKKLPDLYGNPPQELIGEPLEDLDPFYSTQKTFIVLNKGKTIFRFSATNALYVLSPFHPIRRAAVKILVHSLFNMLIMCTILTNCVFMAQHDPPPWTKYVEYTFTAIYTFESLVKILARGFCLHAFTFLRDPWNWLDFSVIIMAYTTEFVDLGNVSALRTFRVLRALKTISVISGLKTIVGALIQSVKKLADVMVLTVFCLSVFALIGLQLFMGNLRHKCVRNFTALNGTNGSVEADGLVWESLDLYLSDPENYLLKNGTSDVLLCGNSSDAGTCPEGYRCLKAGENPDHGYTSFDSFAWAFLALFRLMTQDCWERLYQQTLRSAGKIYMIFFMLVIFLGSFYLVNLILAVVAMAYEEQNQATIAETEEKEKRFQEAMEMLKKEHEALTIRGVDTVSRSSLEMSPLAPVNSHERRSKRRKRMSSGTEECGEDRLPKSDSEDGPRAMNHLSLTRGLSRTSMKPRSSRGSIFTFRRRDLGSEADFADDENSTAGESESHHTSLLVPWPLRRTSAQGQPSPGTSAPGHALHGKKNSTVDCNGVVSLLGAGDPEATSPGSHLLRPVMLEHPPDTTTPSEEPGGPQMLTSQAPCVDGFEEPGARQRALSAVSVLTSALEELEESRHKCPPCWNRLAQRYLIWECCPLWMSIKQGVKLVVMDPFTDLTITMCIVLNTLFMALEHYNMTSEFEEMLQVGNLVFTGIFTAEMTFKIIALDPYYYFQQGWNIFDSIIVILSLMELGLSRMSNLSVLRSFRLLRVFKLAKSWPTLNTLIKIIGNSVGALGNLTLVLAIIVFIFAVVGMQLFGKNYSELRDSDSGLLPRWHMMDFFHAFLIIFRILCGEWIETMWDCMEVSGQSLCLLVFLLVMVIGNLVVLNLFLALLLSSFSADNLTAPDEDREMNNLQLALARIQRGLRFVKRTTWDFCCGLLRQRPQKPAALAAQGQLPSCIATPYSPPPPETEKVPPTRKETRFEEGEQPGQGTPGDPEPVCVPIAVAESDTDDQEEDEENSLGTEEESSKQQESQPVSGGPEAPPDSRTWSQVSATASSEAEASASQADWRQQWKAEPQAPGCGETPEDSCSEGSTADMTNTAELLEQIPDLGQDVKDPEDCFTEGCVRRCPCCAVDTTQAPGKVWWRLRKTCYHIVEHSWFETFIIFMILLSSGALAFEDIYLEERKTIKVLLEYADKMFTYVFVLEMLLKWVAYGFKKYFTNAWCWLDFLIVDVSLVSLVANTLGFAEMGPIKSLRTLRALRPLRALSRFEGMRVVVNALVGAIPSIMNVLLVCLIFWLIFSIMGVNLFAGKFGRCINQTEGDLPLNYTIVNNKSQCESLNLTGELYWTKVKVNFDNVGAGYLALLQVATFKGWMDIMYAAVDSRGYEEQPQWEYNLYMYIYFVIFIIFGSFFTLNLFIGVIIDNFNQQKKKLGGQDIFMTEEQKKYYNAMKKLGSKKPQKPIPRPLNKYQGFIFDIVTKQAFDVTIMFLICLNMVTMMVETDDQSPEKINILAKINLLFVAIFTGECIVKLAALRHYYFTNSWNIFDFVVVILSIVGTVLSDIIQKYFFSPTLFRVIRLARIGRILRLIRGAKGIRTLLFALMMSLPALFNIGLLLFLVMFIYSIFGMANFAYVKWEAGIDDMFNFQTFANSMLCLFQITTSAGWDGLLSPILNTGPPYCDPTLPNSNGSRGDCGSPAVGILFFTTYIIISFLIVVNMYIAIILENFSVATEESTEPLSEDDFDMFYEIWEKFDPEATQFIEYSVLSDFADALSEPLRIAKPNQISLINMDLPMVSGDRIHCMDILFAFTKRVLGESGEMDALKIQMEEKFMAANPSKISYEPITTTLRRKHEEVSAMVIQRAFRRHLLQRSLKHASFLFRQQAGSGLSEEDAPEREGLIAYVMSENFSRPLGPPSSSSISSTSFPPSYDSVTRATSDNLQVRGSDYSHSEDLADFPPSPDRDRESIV

Canis familiaris = experiment: Unbound clearance in dog at 0.25 mg/kg, iv; type: ADME, organism-based, Canis lupus familiaris; details: in vivo
Procedure, shortened: (§1)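 Male dogs received a single 0.25 mg/kg iv dose in DMSO. Unbound clearance (CLu) is total clearance divided by fu, the unbound fraction in plasma.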

[5] = Total clearance in dog at 0.25 mg/kg, iv; type: ADME, organism-based, Canis lupus familiaris; details: in vivo; procedure, shortened: as §1
Rattus norvegicus = experiment: Unbound clearance in rat at 0.5 mg/kg, iv; type: ADME, organism-based; details: in vivo
Procedure, shortened: (§2)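 Male rats given a single 0.5 mg/kg iv dose in DMSO. Unbound clearance (CLu) is total clearance divided by fu, the unbound fraction in plasma.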

[6] = Total clearance in rat at 0.5 mg/kg, iv; type: ADME, organism-based; details: in vivo; procedure, shortened: as §2
Cytochrome P450 3A4 [7] = target: T2, Cytochrome P450 3A4 (Homo sapiens, UniProt P08684); experiment: Inhibition of CYP3A4 (unknown origin); type: ADME
T2 sequence (P08684 whole entry): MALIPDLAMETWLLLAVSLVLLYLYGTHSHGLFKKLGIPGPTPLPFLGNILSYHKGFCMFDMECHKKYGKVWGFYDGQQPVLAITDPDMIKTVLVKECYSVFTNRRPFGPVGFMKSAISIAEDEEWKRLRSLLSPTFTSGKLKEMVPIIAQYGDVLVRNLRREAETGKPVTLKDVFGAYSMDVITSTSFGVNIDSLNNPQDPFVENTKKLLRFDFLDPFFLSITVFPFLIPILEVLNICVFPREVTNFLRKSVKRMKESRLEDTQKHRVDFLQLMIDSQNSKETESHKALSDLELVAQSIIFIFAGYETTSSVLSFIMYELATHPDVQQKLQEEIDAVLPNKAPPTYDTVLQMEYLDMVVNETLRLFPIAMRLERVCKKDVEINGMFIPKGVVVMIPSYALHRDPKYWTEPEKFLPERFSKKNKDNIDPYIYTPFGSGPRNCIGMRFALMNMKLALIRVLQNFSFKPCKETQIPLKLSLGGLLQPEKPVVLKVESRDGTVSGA

Cytochrome P450 3A4 [8] = target: T2, Cytochrome P450 3A4; experiment: Induction of CYP3A4 in human hepatocytes at 10 uM relative to rifampicin
[9] = Intrinsic clearance in dog liver microsomes; type: ADME, Canis lupus familiaris, microsome; details: read-out: CLH
[10] = Aqueous solubility of the compound in PBS after 48 hrs by shake flask method; type: physicochemical

Structure (SMILES) | activity at 10 µM (PXR (NR1I2)) | microsomal CLint at 1 µM [1] | microsomal CLint at 1 µM [2] | IC50 [3] | CL free (Canis familiaris) | clearance [5] | CL free (Rattus norvegicus) | clearance [6] | IC50 (Cytochrome P450 3A4 [7]) | Activity (Cytochrome P450 3A4 [8]) | microsomal CLint [9] | solubility thermodynamic at 48 h [10] | IC50 [4]
COc1cc(-c2cc(F)cc(F)c2)c(F)cc1-c1nccc2cc(S(=O)(=O)Nc3ccon3)ccc12 | 47% | 30 µL/min/mg | < 14 µL/min/mg | 0.04 µM | – | – | – | – | – | – | – | – | > 10 µM
COc1cc(-c2cccc(F)c2)c(Cl)cc1-c1nn(C)c(=O)c2cc(S(=O)(=O)Nc3ccon3)ccc12 | 54% | 16 µL/min/mg | 25 µL/min/mg | 0.12 µM | 517 mL/min/kg | 1.83 mL/min/kg | 10300 mL/min/kg | 35 mL/min/kg | – | – | – | – | –
COc1cc(-c2cccc(C(F)(F)F)c2)c(C#N)cc1-c1nccc2cc(S(=O)(=O)Nc3ccon3)ccc12 | 5% | – | – | 0.028 µM | – | – | – | – | – | – | – | – | –
COc1cc(-c2ccc(C(F)(F)F)cc2)c(F)cc1-c1nccc2cc(S(=O)(=O)Nc3ccon3)ccc12 | 0% | < 14 µL/min/mg | < 14 µL/min/mg | – | – | – | – | – | – | – | – | – | > 10 µM
COc1cc(C(F)(F)F)ccc1-c1ncnc2cc(S(=O)(=O)Nc3nccs3)ccc12 | – | – | – | – | 200 mL/min/kg | 0.217 mL/min/kg | 450 mL/min/kg | – | > 50 µM | 128% | – | – | > 30 µM
COc1cc(-c2cccc(F)c2)c(Cl)cc1-c1c(=O)n(C)cc2cc(S(=O)(=O)Nc3ccon3)ccc12 | 69% | < 14 µL/min/mg | 21 µL/min/mg | – | – | – | – | – | – | – | – | – | > 10 µM
COc1cc(-c2cc(F)cc(F)c2)ccc1-c1nccc2cc(S(=O)(=O)Nc3ccon3)ccc12 | 38% | – | – | – | – | – | – | – | – | – | – | – | –
COc1cc(-c2cccc(C(F)(F)F)c2)ccc1-c1nccc2cc(S(=O)(=O)Nc3ccon3)ccc12 | 7% | – | – | 0.061 µM | – | – | – | – | – | – | – | – | –
COc1cc(-c2cc(F)cc(F)c2)c(C#N)cc1-c1nccc2cc(S(=O)(=O)Nc3ccon3)ccc12 | 54% | – | – | 0.14 µM | – | – | – | – | – | – | – | – | –
COc1cc(-c2cc(F)cnc2OC)c(F)cc1-c1nccc2cc(S(=O)(=O)Nc3ccon3)ccc12 | 151% | < 14 µL/min/mg | 21 µL/min/mg | – | – | – | – | – | – | – | – | – | > 10 µM
COc1cc(-c2cccc(F)c2)c(Cl)cc1-c1c(N)nnc2cc(S(=O)(=O)Nc3ccon3)ccc12 | 95% | < 14 µL/min/mg | < 14 µL/min/mg | – | – | – | – | – | – | – | – | – | 0.14 µM

Now from value to molecule, other results behind:

activity at 10 µM (PXR (NR1I2)) | microsomal CLint at 1 µM [1] | microsomal CLint at 1 µM [2] | IC50 [3] | CL free (Canis familiaris) | clearance [5] | CL free (Rattus norvegicus) | clearance [6] | IC50 (Cytochrome P450 3A4 [7]) | Activity (Cytochrome P450 3A4 [8]) | microsomal CLint [9] | solubility thermodynamic at 48 h [10] | Structure (SMILES) | IC50 [4]
54% | 36 µL/min/mg | 34 µL/min/mg | 0.047 µM | – | – | – | – | – | – | – | – | COc1cc(-c2cccc(C)c2)c(F)cc1-c1nccc2cc(S(=O)(=O)Nc3ccon3)ccc12 | > 10 µM
28% | 15 µL/min/mg | 28 µL/min/mg | – | 2330 mL/min/kg | 2.17 mL/min/kg | – | – | – | – | – | – | COc1cc(-c2cccc(F)c2)c(Cl)cc1-c1ncc(O)c2cc(S(=O)(=O)Nc3ccon3)ccc12 | –
59% | 21 µL/min/mg | 58 µL/min/mg | – | 417 mL/min/kg | 2 mL/min/kg | – | – | – | – | – | – | COc1cc(-c2cccc(F)c2)c(Cl)cc1-c1ncnc2cc(S(=O)(=O)Nc3ccon3)ccc12 | –
24% | < 14 µL/min/mg | < 14 µL/min/mg | 0.065 µM | – | – | – | – | > 27 µM | – | – | – | COc1cc(-c2cccc(F)c2)c(Cl)cc1-c1nccc2cc(S(=O)(=O)Nc3ccncn3)ccc12 | > 10 µM
– | – | – | 0.73 µM | 26.7 mL/min/kg | 0.917 mL/min/kg | 183 mL/min/kg | 4.33 mL/min/kg | 7.2 µM | 177% | – | – | COc1cc(C(F)(F)F)ccc1-c1nccc2cc(S(=O)(=O)Nc3ccncn3)ccc12 | > 30 µM
– | < 14 µL/min/mg | < 14 µL/min/mg | 0.15 µM | 152 mL/min/kg | 0.817 mL/min/kg | 6500 mL/min/kg | 28.3 mL/min/kg | 1.3 µM | 12% | < 14 µL/min/mg | 344 µM (≈ 167 µg/mL) | COc1cc(-c2cccc(F)c2)ccc1-c1nccc2cc(S(=O)(=O)Nc3ccncn3)ccc12 | > 30 µM
34% | 36 µL/min/mg | 34 µL/min/mg | – | – | – | – | – | – | – | – | – | COc1cc(-c2cccc(Cl)c2)c(F)cc1-c1nccc2cc(S(=O)(=O)Nc3ccon3)ccc12 | –
27% | < 14 µL/min/mg | 18 µL/min/mg | – | 8500 mL/min/kg | 13.7 mL/min/kg | 25000 mL/min/kg | 35 mL/min/kg | – | – | – | – | COc1cc(-c2cccc(F)c2)c(Cl)cc1-c1[nH]c(=O)cc2cc(S(=O)(=O)Nc3ccon3)ccc12 | 0.82 µM
1% | 35 µL/min/mg | 21 µL/min/mg | – | – | – | – | – | – | – | – | – | COc1cc(-c2ccc(Cl)c(C)c2)c(F)cc1-c1nccc2cc(S(=O)(=O)Nc3ccon3)ccc12 | > 10 µM
10% | < 14 µL/min/mg | 20 µL/min/mg | 0.047 µM | 2570 mL/min/kg | 2.83 mL/min/kg | 15700 mL/min/kg | 26.7 mL/min/kg | > 27 µM | – | – | – | COc1cc(-c2cccc(F)c2)c(Cl)cc1-c1nccc2cc(S(=O)(=O)Nc3ncon3)ccc12 | –
38% | 46 µL/min/mg | 98 µL/min/mg | – | – | – | – | – | > 27 µM | – | – | – | COc1cc(-c2cccc(F)c2)c(Cl)cc1-c1nccc2cc(S(=O)(=O)Nc3ncco3)ccc12 | > 10 µM
52% | < 14 µL/min/mg | 29 µL/min/mg | – | – | – | – | – | > 27 µM | – | – | – | COc1cc(-c2cccc(F)c2)c(Cl)cc1-c1nccc2cc(S(=O)(=O)Nc3cccnn3)ccc12 | –
68% | < 14 µL/min/mg | 18 µL/min/mg | 0.049 to 0.051 µM | 26.7 to 31.7 mL/min/kg | 0.05 mL/min/kg | 700 mL/min/kg | 0.783 mL/min/kg | > 27 µM | 58% | – | – | COc1cc(-c2cccc(F)c2)c(Cl)cc1-c1nccc2cc(S(=O)(=O)Nc3ccon3)ccc12 | > 10 µM
5.9% | < 14 µL/min/mg | < 14 µL/min/mg | – | – | – | – | – | 0.8 µM | – | – | – | COc1cc(-c2cccc(F)c2)c(Cl)cc1-c1nccc2cc(S(=O)(=O)Nc3ncns3)ccc12 | 1.5 µM
31% | < 14 µL/min/mg | 32 µL/min/mg | 0.12 µM | – | – | – | – | > 27 µM | – | – | – | COc1cc(-c2cccc(F)c2)c(Cl)cc1-c1nccc2cc(S(=O)(=O)Nc3ncccn3)ccc12 | > 10 µM
